Results pooled from the literature.

SMILES | tested on | assay | system | conditions | endpoint | result
COc1ncc(-c2cn([C@@H]3O[C@](F)(CO)[C@@H](O)[C@H]3O)cn2)c(OC)n1 | Severe acute respiratory syndrome coronavirus 2 | viral replication, inhibitor | A549-ACE2 | 24 h | IC50 | > 100 µM
COc1ccc(C=NNC(=S)N[N+](=O)[O-])cc1OC | Leishmania tropica | parasite growth | J774.A1 | 72 h, intracellular, amastigote | IC50 | 775 µM
N.N.[Cl][Pt][Cl] | NALM-6 | cell growth or viability, ATP luminescence | – | 10 µM, 72 h | inhibition | 97%
COc1ncncc1-c1cn([C@@H]2O[C@](F)(CO[P@@](=O)(N[C@@H](C)C(=O)OC(C)C)Oc3ccccc3)[C@@H](O)[C@H]2O)cn1 | Severe acute respiratory syndrome coronavirus 2 | viral replication, inhibitor | A549-ACE2 | 24 h | IC50 | > 100 µM
O=c1[nH]c2ccccc2n1C1CCN(CCCC(c2ccc(F)cc2)c2ccc(F)cc2)CC1 | Severe acute respiratory syndrome coronavirus 2 | viral replication, inhibitor | Caco-2 | replicon | IC50 | 2.14 µM
Nc1ncc(-c2cn([C@@H]3O[C@](F)(CO)[C@@H](O)[C@H]3O)cn2)cn1 | Severe acute respiratory syndrome coronavirus 2 | viral replication, inhibitor | A549-ACE2 | 24 h | IC50 | > 100 µM
CC1=NN(c2ccc(C)c(C)c2)C(=O)/C1=N\Nc1cccc(-c2cccc(C(=O)O)c2)c1O | Severe acute respiratory syndrome coronavirus 2 | viral replication, inhibitor | Calu-3 | replicon | IC50 | 4.55 µM
CCOC(=O)C1=C(CN2CCOCC2)NC(c2nccs2)=NC1c1ccc(F)cc1Br (centres unmarked) | Hepatitis B virus | viral replication, inhibitor, qPCR | HepDES19 | 72 h | EC50 | 0.04 µM
Cc1ccc(C=NNC(=S)N[N+](=O)[O-])cc1 | Leishmania tropica | parasite growth | J774.A1 | 72 h, intracellular, amastigote | IC50 | 331 µM
CC(=O)OCC(=O)[C@@]12OC3(CCCC3)O[C@@H]1C[C@H]1[C@@H]3CCC4=CC(=O)C=C[C@]4(C)[C@@]3(F)[C@@H](O)C[C@@]12C | Severe acute respiratory syndrome coronavirus 2 | viral replication, inhibitor | Caco-2 | replicon | IC50 | 3.37 µM
COc1ncc(-c2cn([C@@H]3O[C@](F)(CO)[C@@H](O)[C@H]3O)cn2)c(N)n1 | Severe acute respiratory syndrome coronavirus 2 | viral replication, inhibitor | A549-ACE2 | 24 h | IC50 | > 100 µM
COc1cnc(OC)n2nc(NS(=O)(=O)c3c(OCC(F)F)cccc3C(F)(F)F)nc12 | L02 | cell growth or viability, CCK-8 | – | 100 µM, 72 h | inhibition | 1.54%
O=[N+]([O-])NC(=S)NN=Cc1ccc(Br)cc1 | Leishmania tropica | parasite growth, MTT | – | 72 h, promastigote | IC50 | 1240 µM
Cc1c(O)cccc1C(=O)N[C@@H](CSc1ccccc1)[C@H](O)CN1C[C@H]2CCCC[C@H]2C[C@H]1C(=O)NC(C)(C)C | Severe acute respiratory syndrome coronavirus 2 | viral replication, inhibitor | Caco-2 | replicon | IC50 | 1.91 µM
